Source: ChEMBL document CHEMBL5653623 (J Pharmacol Exp Ther, 2015)
Activity calls are given as the source filed them. The rule behind the calls is not given here.

Experiments:
[1] = target: T1, Mitogen-activated protein kinase kinase kinase 5 (Homo sapiens, UniProt Q99683); experiment: Inhibition of MAP3K5 (unknown origin)
T1 sequence (Q99683 whole entry): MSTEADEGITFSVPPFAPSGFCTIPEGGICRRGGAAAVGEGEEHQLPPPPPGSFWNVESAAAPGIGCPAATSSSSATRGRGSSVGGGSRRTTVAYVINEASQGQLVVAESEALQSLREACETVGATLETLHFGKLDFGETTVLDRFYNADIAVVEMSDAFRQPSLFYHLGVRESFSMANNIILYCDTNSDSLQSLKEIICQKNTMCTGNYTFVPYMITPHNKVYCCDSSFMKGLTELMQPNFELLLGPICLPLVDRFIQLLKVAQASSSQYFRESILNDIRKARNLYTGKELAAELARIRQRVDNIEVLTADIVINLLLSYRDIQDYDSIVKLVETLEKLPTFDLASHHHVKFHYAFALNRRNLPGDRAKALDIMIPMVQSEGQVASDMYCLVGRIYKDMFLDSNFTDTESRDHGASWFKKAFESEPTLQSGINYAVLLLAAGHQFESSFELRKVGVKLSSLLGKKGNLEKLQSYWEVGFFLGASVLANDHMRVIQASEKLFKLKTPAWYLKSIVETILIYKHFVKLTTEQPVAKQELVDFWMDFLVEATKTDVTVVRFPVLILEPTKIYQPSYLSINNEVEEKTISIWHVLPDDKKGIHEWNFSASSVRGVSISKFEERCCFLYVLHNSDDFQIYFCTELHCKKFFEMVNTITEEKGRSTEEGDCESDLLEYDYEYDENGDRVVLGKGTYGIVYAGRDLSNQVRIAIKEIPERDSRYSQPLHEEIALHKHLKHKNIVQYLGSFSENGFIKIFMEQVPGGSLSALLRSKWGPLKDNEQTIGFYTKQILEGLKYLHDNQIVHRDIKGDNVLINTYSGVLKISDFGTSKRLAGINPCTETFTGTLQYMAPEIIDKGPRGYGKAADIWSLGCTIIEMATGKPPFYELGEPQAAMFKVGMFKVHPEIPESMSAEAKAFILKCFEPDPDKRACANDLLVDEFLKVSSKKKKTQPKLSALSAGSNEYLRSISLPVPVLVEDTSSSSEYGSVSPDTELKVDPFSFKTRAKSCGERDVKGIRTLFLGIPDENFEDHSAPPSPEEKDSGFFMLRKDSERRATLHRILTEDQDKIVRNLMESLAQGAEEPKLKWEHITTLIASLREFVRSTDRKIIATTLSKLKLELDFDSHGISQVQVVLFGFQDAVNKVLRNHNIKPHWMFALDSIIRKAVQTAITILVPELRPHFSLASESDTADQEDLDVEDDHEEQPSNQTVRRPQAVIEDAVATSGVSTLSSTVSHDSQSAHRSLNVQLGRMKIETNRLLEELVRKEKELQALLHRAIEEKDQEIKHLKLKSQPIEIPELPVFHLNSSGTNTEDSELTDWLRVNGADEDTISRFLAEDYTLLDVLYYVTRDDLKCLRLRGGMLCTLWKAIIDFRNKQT

[2] = Inhibition of adenosine transporter (unknown origin); parameters: species or system Homo sapiens
In short: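 Radioligand binding selectivity screen was run at 10 μM, mean of three determinations. Where inhibition exceeded 50%, full concentration-displacement curves were run in triplicate and IC50 was obtained by nonlinear least-squares regression.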

[3] = MRT in C57Bl/6 mouse at 2 mg/kg, iv measured after 480 mins by LC-MS/MS analysis; type: ADME, organism-based; conditions: in vivo
In short: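 Male C57Bl/6 mice (20-25 g) given a single IV dose (2 mg/kg) or oral dose (10 mg/kg). Blood was sampled at 5, 15, 30, 60, 120, 240, 360 and 480 min and plasma prepared by centrifugation. Plasma drug levels were measured by LC/MS/MS. Values are mean (CV%), N=3.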

[4] = Unbound fraction in C57Bl/6 mouse brain; type: ADME, tissue-based
In short: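 Plasma and brain binding were determined by equilibrium dialysis at 1 μM.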

[5] = Unbound brain concentration in C57Bl/6 mouse at 100 mg/kg, po administered for 1 hr; type: ADME, organism-based; conditions: in vivo
[6] = target: Leucine-rich repeat serine/threonine-protein kinase 2 (Mus musculus) (UniProt Q5S006); experiment: In vivo inhibition of LRRK2 in C57Bl/6 mouse brain assessed as decrease in pSer935 LRRK2 measured after 1 hr by Western blotting analysis; type: functional, organism-based; conditions: dose 1-100 mg/kg, route po
In short: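 Male C57Bl/6 mice, 20-25 g. Single oral dose of 1-100 mg/kg suspended in 30% Captisol (10 mL/kg), or vehicle, given 1 h before CO2 euthanasia. Cortex frozen on dry ice and pSer935 LRRK2 read by Western blot. n = 5 per group.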

[7] = Toxicity in C57Bl/6 mouse assessed as lower food intake measured after 1 to 3 days; conditions: in vivo, time 1-3 day
In short: (§1)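 Male C57Bl/6 mice, singly housed on a reversed 12 h light cycle, were fed diet formulated to give 3, 10, 30, 60 or 120 mg/kg/day (assumes 3 g/day intake) or untreated diet for 11 days. Body weight and food intake were monitored. Spontaneous locomotion and rearing were recorded over 60 min. On day 11, mice were euthanized 4, 8 or 24 h after dark onset and plasma and brain drug levels measured; n = 5 per group.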

[8] = Unbound brain concentration in C57Bl/6 mouse administered for 11 days and measured after 24 hrs; type: ADME, tissue-based; conditions: in vivo, 264 h, time 11 day; in short: as §1
Mus musculus [9] = experiment: Effect on body weight in MitoPark mouse at 30 mg/kg administered for 15 weeks; type: functional, organism-based
In short: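 MitoPark mice, 5 weeks old, were allocated by baseline 60-min LMA to untreated diet or diet targeting 30 mg/kg/day (reformulated every 3 weeks). Wild-type littermates received vehicle diet. Body weight and food intake were recorded weekly. 60-min LMA (distance, rearing) was run at 8, 11, 14 and 17 weeks of age.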

Mus musculus [10] = experiment: Effect on behavioral changes in 14 weeks old MitoPark mouse striatum assessed as dopamine level at 30 mg/kg/day by HPLC analysis; type: functional
In short: (§2)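 Striatum from MitoPark mice on diet targeting 30 mg/kg/day or vehicle diet (wild-type littermate controls) was homogenized by sonication in 0.1 M acid at 0.1 g/mL. Samples were held 60 min at 4 °C and centrifuged. Dopamine, DOPAC and HVA were measured by HPLC with electrochemical detection against a 3,4-DHBA internal standard and standard curves. Mean ± SEM.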

Mus musculus [11] = experiment: Effect on behavioral changes in 8 weeks old MitoPark mouse striatum assessed as DOPAC level at 30 mg/kg/day administered for 3 weeks by HPLC analysis; type: functional; in short: as §2
Mus musculus [12] = experiment: Effect on behavioral changes in 14 weeks old MitoPark mouse striatum assessed as HVA level at 30 mg/kg/day by HPLC analysis; type: functional; in short: as §2

Chain of Leucine-rich repeat serine/threonine-protein kinase 2 (Mus musculus) (Q5S006 whole entry): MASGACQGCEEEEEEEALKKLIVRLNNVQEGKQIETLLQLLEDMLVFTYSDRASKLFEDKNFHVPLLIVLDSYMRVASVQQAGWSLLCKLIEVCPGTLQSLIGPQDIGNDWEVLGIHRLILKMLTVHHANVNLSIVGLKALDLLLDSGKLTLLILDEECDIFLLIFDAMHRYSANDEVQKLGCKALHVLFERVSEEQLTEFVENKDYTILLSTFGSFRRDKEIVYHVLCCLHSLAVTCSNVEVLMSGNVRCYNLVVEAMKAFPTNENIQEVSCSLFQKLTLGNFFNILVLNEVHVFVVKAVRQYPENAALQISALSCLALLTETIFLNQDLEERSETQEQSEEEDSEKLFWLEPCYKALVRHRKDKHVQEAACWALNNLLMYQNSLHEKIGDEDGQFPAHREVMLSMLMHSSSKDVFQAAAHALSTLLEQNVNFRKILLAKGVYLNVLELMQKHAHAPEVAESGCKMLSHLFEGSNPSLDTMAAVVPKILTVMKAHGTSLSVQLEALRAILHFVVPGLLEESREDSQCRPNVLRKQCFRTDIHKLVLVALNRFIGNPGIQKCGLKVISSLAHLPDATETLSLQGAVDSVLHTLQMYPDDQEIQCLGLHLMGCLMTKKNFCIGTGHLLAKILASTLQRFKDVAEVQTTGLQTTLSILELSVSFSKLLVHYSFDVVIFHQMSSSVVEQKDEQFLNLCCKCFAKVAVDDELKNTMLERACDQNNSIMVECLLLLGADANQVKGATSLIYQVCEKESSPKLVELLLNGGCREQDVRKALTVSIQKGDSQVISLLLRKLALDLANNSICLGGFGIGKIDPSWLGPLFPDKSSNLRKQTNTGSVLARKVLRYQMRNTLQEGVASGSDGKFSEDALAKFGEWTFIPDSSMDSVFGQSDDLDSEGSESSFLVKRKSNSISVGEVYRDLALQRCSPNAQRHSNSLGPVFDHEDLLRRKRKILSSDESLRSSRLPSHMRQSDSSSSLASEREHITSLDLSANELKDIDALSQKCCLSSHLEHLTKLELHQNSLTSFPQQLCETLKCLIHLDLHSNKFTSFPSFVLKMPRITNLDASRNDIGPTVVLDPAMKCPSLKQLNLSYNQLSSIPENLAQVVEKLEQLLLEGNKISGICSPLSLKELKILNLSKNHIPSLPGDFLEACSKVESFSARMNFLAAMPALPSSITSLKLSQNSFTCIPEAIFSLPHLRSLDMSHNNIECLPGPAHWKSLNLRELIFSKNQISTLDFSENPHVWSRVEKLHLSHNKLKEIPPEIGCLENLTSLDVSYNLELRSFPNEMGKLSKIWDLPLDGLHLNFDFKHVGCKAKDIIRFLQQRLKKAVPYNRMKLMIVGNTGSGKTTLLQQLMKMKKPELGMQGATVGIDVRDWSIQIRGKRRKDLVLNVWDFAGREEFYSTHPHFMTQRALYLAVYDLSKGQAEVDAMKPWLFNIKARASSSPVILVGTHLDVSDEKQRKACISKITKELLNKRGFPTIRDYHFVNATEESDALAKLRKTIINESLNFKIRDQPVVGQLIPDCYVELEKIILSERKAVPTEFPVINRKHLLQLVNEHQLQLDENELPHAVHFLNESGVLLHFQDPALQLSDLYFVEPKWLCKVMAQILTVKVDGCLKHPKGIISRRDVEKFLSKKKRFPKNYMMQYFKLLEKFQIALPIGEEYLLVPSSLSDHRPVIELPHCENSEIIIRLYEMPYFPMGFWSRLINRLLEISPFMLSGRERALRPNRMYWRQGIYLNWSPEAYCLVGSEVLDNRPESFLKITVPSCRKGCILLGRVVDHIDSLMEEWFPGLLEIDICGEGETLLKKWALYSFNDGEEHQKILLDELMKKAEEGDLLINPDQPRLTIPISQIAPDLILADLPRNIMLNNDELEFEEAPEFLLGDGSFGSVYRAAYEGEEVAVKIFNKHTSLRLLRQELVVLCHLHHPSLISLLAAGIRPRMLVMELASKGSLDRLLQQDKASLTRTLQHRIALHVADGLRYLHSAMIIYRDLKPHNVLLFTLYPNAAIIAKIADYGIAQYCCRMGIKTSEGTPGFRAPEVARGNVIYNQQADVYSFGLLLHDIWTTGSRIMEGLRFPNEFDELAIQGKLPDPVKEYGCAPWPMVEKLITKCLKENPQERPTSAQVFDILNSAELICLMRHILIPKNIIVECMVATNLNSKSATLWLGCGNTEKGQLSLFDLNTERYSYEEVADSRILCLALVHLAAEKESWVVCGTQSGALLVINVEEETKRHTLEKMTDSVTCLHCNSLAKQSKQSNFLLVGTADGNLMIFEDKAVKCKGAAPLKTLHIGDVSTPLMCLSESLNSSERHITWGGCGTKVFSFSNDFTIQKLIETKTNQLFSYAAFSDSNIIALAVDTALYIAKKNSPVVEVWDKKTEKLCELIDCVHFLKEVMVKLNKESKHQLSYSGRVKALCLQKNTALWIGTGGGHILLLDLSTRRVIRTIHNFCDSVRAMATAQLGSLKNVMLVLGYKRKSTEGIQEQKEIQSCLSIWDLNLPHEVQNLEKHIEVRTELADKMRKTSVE

## C[C@@H]1CN(c2cc(-c3n[nH]c4ccc(OC5(C)CC5)cc34)ncn2)C[C@H](C)O1 [MLi-2]
[1]
  IC50: 0.428 µM
[2]
  IC50: 9.7 µM
[3]
  MRT: 2.7 h
[4]
  fraction unbound: 0.009
[5]
  Drug uptake(free): 272.9 nM
[6]
  inhibition: Dose-Dependent Effect
[7]
  Activity: Toxic
[8]
  Drug uptake(free): Active
Mus musculus [9]
  Activity: inactive
Mus musculus [10]
  Activity: 1105 ng/g
Mus musculus [11]
  Activity: 8966 ng/g
Mus musculus [12]
  Activity: 323.7 ng/g
